Most compounds without a hit are left out; they make up all but 2.1% or so of the library.
SUMO HTRF inh – blocks human SUMOylation mediated by UBC9 | P63279 | HTRF SUMOylation assay, SAE1/SAE2 + UBC9, in vitro | inhibition, % at 35 µM | 290,000 compounds, 0.36% hits | AID 2006; in the data active means inhibition above about 50%, passing the limit was not always enough
Target sequence (P63279 whole entry, looked up): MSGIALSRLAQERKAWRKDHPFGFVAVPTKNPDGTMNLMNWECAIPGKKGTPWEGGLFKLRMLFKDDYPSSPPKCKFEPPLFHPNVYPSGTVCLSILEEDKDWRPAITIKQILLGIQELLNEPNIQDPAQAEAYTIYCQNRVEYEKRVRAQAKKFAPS
NS3 helicase inh – blocks Hepatitis C virus NS3 helicase unwinding; NS3 helicase DNA unwinding, Cy5 molecular beacon fluorescence; inhibition, % at 10.9 µM; 290,000 compounds, 0.56% hits; AID 1800;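 active means inhibition above the mean of all tested compounds plus 3 SD, set per campaign, cut at about 35% in these data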;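 further: 0% = DMSO wells and 100% = thioflavine S control wells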
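System: HCV NS3 helicase fragment; control set: DMSO and thioflavine S; technique: Cy5 fluorescence at 0 and 60 min, beacon hairpin quenching; reagent: beacon DNA duplex substrate plus ATP; replicates: singlicate; schedule: 1 h reaction at 25 °C, ATP-initiated; medium: MOPS buffer pH 6.5 with MgCl2, DTT, Tween20, BSA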
IMP-1 inh-1 – blocks Pseudomonas aeruginosa IMP-1 metallo-beta-lactamase; purified IMP-1, nitrocefin hydrolysis, epi-absorbance fluorescence; inhibition, % at 5.6 µM; 290,000 compounds, 0.45% hits; AID 1556;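 active means inhibition above the mean plus 3 SD of all compounds in the same screening run, cut at about 4.5% in these data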;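 further: 0% = IMP-1 with DMSO and 100% = DMSO wells lacking enzyme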
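System: purified recombinant IMP-1 beta-lactamase. Medium: Zinc- and detergent-supplemented HEPES buffer, pH 7.1. Compound: one 5.6 µM dose […]. Schedule: 15 min preincubation plus 25 min reaction at 25 °C. Technique: Epi-absorbance fluorescence, 480 nm excitation, 530 nm emission.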
DNA FID counter – fluorescent intercalator displacement, NS3 helicase counter-screen; inhibition, % at 7.9 µM; 290,000 compounds, 0.17% hits; DNA fluorescent intercalator displacement, fluorescence; in the data active means inhibition above about 37%;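 further: 0% = vehicle and 100% = reference compound; higher means more ethidium bromide displaced from hairpin DNA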
VIM-2 inhibitor – blocks Pseudomonas aeruginosa VIM-2 metallo-beta-lactamase; purified VIM-2, nitrocefin hydrolysis, epi-absorbance fluorescence; inhibition, % at 5.6 µM; 290,000 compounds, 0.89% hits; AID 1527;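 active means inhibition above the mean of all tested compounds plus 3 SD, cutoff set per screening run, cut at about 7.5% in these data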;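 further: red hydrolysis product quenches plate fluorescence so inhibitors raise well fluorescence; 0% = enzyme with DMSO and 100% = DMSO without enzyme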
IMP-1 inh-2 – blocks IMP-1 metallo-beta-lactamase in VIM-2 selectivity screen; shares compounds with VIM-2 inhibitor; inhibition, % at 5.6 µM; AID 1856; 1,300 tested, under 10 active; purified IMP-1, nitrocefin hydrolysis, epi-absorbance fluorescence; call rule not given here;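 further: 0% = enzyme with vehicle and 100% = vehicle without enzyme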
VIM-2 FRET ctr – inhibits VIM-2 in FRET assay to exclude epi-absorbance artifacts; 1,300 compounds, 23% hits; shares compounds with VIM-2 inhibitor; purified VIM-2, CCF2 FRET substrate hydrolysis; inhibition, % at 5.6 µM;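 active means inhibition above the mean of all tested compounds plus 3 SD, cut at about 19% in these data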;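 further: 0% = VIM-2 plus DMSO and 100% = no enzyme wells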
TEM-1 counter – TEM-1 inhibition, counter-screen for VIM-2 inhibitors | shares compounds with VIM-2 inhibitor | Purified TEM-1, nitrocefin hydrolysis, epi-absorbance fluorescence | inhibition, % at 5.6 µM | 1,300 compounds, 3% hits;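 active means inhibition above that campaign's mean inhibition plus 3 SD, cut at about 0.46% in these data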;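 further: 0% = TEM-1 with DMSO and 100% = TEM-1 with 100 µM potassium clavulanate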
Target sequence (P62593 whole entry, looked up): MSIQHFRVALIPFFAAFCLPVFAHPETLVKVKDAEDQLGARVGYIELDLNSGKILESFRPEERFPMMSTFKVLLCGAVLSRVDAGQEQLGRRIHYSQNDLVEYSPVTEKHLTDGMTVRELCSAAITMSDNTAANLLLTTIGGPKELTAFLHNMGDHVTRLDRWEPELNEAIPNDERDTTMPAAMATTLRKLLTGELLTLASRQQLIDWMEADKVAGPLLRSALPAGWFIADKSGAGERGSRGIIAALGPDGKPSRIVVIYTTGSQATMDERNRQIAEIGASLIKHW
VIM-2 confirm 2 – confirmation of P. aeruginosa VIM-2 metallo-beta-lactamase inhibitors. shares compounds with VIM-2 inhibitor. purified VIM-2, nitrocefin hydrolysis, epi-absorbance. inhibition, % at 5.6 µM. 1,300 compounds, 96% hits. AID 2187;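 active means inhibition of the VIM-2 beta-lactamase enzyme above about 11% from the earlier first-round screen, limit read from the data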;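 further: 0% = VIM-2 with DMSO and 100% = buffer wells without enzyme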
Starred values were filed as active, the others as inactive; · = no result given.

SMILES	SUMO HTRF inh	NS3 helicase inh	IMP-1 inh-1	DNA FID counter	VIM-2 inhibitor	IMP-1 inh-2	VIM-2 FRET ctr	TEM-1 counter	VIM-2 confirm 2
Cc1cc(N2C(=O)CC(N3CCN(c4ccc(C(=O)c5cccs5)cc4)CC3)C2=O)no1 (stereo not given)	7	3	-2	-36	13*	-4	0	-7	3
CCN1CCN(S(=O)(=O)c2ccc(Cl)c(C(=O)N(C)Cc3ccc(Cl)cc3Cl)c2)CC1	2	-73	-3	9	0	·	·	·	·
COc1ccc(-c2c(C)nn3c(-c4ccccc4)cc(C)nc23)cc1	16	18	-4	-3	-3	·	·	·	·
COC(=O)c1sccc1NC(=O)Nc1ccc(C(C)=O)cc1	3	-5	-1	-18	-3	·	·	·	·
CC(COc1cccc2ccccc12)CN1CCN(C)CC1 (stereo not given)	6	19	-2	8	22*	-2	2	-6	48*
CN(C)C(=O)c1c(C(F)(F)F)nn(C)c1Cl	1	-7	-2	-3	0	·	·	·	·
CCc1nc(NCCCn2ccnc2)c2oc3ccccc3c2n1	22	1	-1	8	67*	-2	-4	-7	79*
COc1ccc(NC(=O)c2cc(-c3cc(OC)c(OC)c(OC)c3)nc3ccccc23)cc1OC	-6	-26	2	-37	1	·	·	·	·
C=C1c2ccccc2NC(=S)N1Cc1ccc2c(c1)OCO2	4	3	-4	4	-2	·	·	·	·
CC1CC(C)CN(c2ccc([N+](=O)[O-])cc2-c2nn[nH]n2)C1 (stereo not given)	-5	8	-4	-5	33*	-1	61*	2.3*	45*
Cc1c(OC(C)C(=O)NCc2ccncc2)ccc2c3c(c(=O)oc12)CCCC3 (stereo not given)	19	-6	-2	-34	51*	-3	17	-11	62*
CC(C)(C)NC(=O)CSc1nc2[nH]ncc2c(=O)[nH]1	8	-2	-2	2	-1	·	·	·	·
COc1cccc(N2CCN(C(=O)C3CCN(S(=O)(=O)c4ccc5c(c4)CC(C)N5C(C)=O)CC3)CC2)c1 (stereo not given)	2	-18	-1	-55	-2	·	·	·	·
COc1cc(Cl)ccc1OCc1cc(C(=O)NCCCN2CCCC2=O)no1	2	0	-2	-45	0	·	·	·	·
CN(C)CCCNc1c2c(nc3cc(-c4cccc(F)c4)nn13)CCC2	22	-10	1	22	13*	0	-5	-5	27*
N#Cc1c2c(c(NCCCN3CCOCC3)n3c1nc1ccccc13)CCC2	24	6	-1	4	14*	-2	-6	-9	38*
O=C(Nc1ncc(Cc2ccccc2)s1)C1CCCO1 (stereo not given)	-10	-2	-4	-5	-1	·	·	·	·
O=C(OCC(=O)N1CCN(C(=O)c2ccco2)CC1)c1cc(-c2ccco2)nc2ccccc12	43	6	1	-17	15*	-4	-19	-7	11*
COc1ccc(CNc2nc3ccccc3n2C)c(OC)c1	-12	-7	-4	4	-5	·	·	·	·
Cc1c(OC(C)C(=O)NCCCN2CCOCC2)ccc2c3c(c(=O)oc12)CCC3 (stereo not given)	·	5	-2	5	24*	-3	-1	-10	33*
COc1ccc(/C=C/c2ccncc2)cc1	17	2	-2	-3	-1	·	·	·	·
CC(C)c1ccc([N+](=O)[O-])cc1S(=O)(=O)N1CCN(C)CC1	9	3	-3	4	-1	·	·	·	·
NC(=O)NC(CC(=O)NCc1ccc2c(c1)OCO2)c1ccccc1Cl (stereo not given)	2	-1	0	3	0	·	·	·	·
COc1ccc2c(c1)[nH]c1c(=O)n(CCCn3ccnc3)cnc12	16	3	-4	-4	14*	-3	-9	-5	38*
O=C(NCc1ccccc1)c1ccc2nc(-c3ccco3)c(-c3ccco3)nc2c1	89	24	-2	-7	0	·	·	·	·
CCNC(=S)N1CCN(Cc2ccc3c(c2)OCO3)CC1	-14	-14	-1	-4	-2	·	·	·	·

Assay outcomes (PubChem BioAssay)
